Data from ChEMBL document CHEMBL1126049, “Bioreductive fluorescent markers for hypoxic cells: a study of 2-nitroimidazoles with 1-substituents containing fluorescent, bridgehead-nitrogen, bicyclic systems” (J Med Chem, 1992).

Columns and labels:
Type in all cases: cell-based
Conditions in all cases: Cricetulus griseus
V79-379A [1] = assay: Cytofluorimetric analysis of V79 379A chinese hamster cells incubated under hypoxic conditions with the compound (10e-4 M)
Outline: (§1)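 V79 379A Chinese hamster cells grown as exponential suspension cultures in Eagle's MEM (Earle's salts, suspension-modified) with 7.5% foetal calf serum. Cells incubated with drug at 37 °C under oxic (air + 5% CO2) or hypoxic (nitrogen + 5% CO2) gassing. Flow cytometry used 365 nm laser excitation at 100-200 mW. Emission collected >390 nm, or >410 nm for some compounds. Data gated on forward scatter and fluorescence to exclude debris. Mean fluorescence in arbitrary units, normalized for PMT gain and laser power.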

V79-379A [2] = assay: Cytofluorimetric analysis of V79 379A chinese hamster cells incubated under oxic conditions with the compound (10e-4 M); outline: as §1
V79-379A [3] = assay: Maximum accumulation of fluorescent metabolites in V79 379A chinese hamster cells after incubation with the compound (10e-4) at tmax; outline: as §1

Row | SMILES | Fluorescence (V79-379A [1]) [AU] | Fluorescence (V79-379A [2]) [AU] | Tmax (V79-379A [3]) [h]
1 | N#Cc1c(C(=O)NCCN(CCO)CC(O)Cn2ccnc2[N+](=O)[O-])cn2ccccc12 (centres undefined) | 81 | 27 | 6
2 | O=c1c(NCC(O)Cn2ccnc2[N+](=O)[O-])cnc2ccccn12 (centres undefined) | 1750 | 603 | 6
3 | Cc1c(C)n2c(CNCC(O)Cn3ccnc3[N+](=O)[O-])c(C)c(=O)n2c1=O (centres undefined) | 89 | 33 | 15
4 | CCOC(=O)c1c(C)c(CN(C)CCCn2ccnc2[N+](=O)[O-])c2ccccn12 | 765 | 258 | 6
5 | CCOC(=O)c1c(C(=O)NCCN(CCO)CC(O)Cn2ccnc2[N+](=O)[O-])cn2ccccc12 (centres undefined) | 1140 | 66 | 6
6 | O=[N+]([O-])c1nccn1CC(O)CNc1ccc(-c2cn3ccccc3n2)cc1 (centres undefined) | 1570 | 417 | 6
7 | O=[N+]([O-])c1nccn1CC(O)CNc1ccc(-c2cc3ccccn3c2)cc1 (centres undefined) | 169 | 107 | 6
8 | Cc1c(C)n2c(CN(C)CC(O)Cn3ccnc3[N+](=O)[O-])c(C)c(=O)n2c1=O (centres undefined) | 55 | 43 | 15
